Laboratory results published in ChEMBL document CHEMBL5257098, “Development and Characterization of Fluorescent Probes for the G Protein-Coupled Receptor 35” (ACS Med Chem Lett, 2023).
Active and inactive are the calls of the source. No cut-off for these calls is given here.

Columns and labels:
[1] = target: T1, G-protein coupled receptor 35 (Homo sapiens, UniProt Q9HC97); test: Agonist activity at GPR-35 in human HT-29 cells by DMR assay; type: cell-based
Outline: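 Label-free DMR was recorded in HT-29 cells endogenously expressing GPR35 across a range of probe concentrations. EC50 was taken from concentration–response curves. Values are mean ± SD of two independent measurements, each with four replicates.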

[2] = target: T1, G-protein coupled receptor 35; test: Agonist activity at GPR-35 in human HT-29 cells assessed as desensitization of zaprinast induced DMR response incubated for 1 hr followed by zaprinast stimulation; type: cell-based
[3] = target: T1, G-protein coupled receptor 35; test: Agonist activity at human GPR-35 over expressed in CHO-K1 cells incubated for 1 hr followed by zaprinast stimulation by DMR assay; type: cell-based; conditions: filed as agonist
[4] = target: T1, G-protein coupled receptor 35; test: Binding affinity to Nluc-fused human GPR35 expressed in CHO-K1 cells using furimazine as substrate incubated for 30 mins in presence of zaprinast followed by substrate addition by […] equilibrium binding assay; type: cell-based
Outline: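 CHO-K1 cells were transfected with human GPR35 carrying an N-terminal nano-luciferase tag. Fluorescent probes were added at varying concentrations for saturation BRET binding. […] Kd was derived from the data. Values are mean ± SD of three independent measurements, each in triplicate.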

[5] = target: T1, G-protein coupled receptor 35; test: Agonist activity at GPR-35 in human HT-29 cells assessed as DMR response in presence of ML-145
[6] = target: T1, G-protein coupled receptor 35; test: Competitive binding affinity to Nluc-fused human GPR35 expressed in CHO-K1 cells assessed as inhibition constant using furimazine as substrate incubated for 30 mins followed by substrate addition by in presence of 10-(4-(2-(4-(4-((2,8-dicarboxy-6-hydroxy-10-methylpyrido[3,2-g]quinolin-4-yl)oxy)butyl)-1H-1,2,3-triazol-1-yl)ethoxy)phenyl)-5,5-difluoro-2,7,9-trimethyl-5H-imidazo[1,2-c]pyrrolo[2,1-f][ …; type: cell-based
[7] = target: T1, G-protein coupled receptor 35; test: Agonist activity at GPR-35 in human HT-29 cells incubated for 1 hr by DMR assay; type: cell-based
[8] = target: T1, G-protein coupled receptor 35; test: Reversible binding affinity to Nluc-fused human GPR35 expressed in CHO-K1 cells using furimazine as substrate incubated for 10 mins followed by addition of ML145 by kinetic assay; type: cell-based; conditions: filed as agonist
Outline: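 Kinetic BRET binding used CHO-K1 cells expressing NLUC-tagged human GPR35. The BRET emission ratio was followed after adding probe (5 nM). 10 min later, ML-145 (10 μM) was added to dissociate the probe.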

T1 sequence (Q9HC97 whole entry): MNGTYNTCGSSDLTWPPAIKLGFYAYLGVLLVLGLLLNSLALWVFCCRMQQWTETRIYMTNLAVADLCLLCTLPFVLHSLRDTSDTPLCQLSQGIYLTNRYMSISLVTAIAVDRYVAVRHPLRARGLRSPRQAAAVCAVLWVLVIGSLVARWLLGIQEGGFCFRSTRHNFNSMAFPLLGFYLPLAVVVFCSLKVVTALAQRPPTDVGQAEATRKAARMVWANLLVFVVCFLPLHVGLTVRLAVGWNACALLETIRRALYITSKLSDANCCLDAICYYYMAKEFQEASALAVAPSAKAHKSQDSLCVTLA

CC1=CC(C)=[N+]2C1=C(c1ccc(OCCn3cc(CCCOc4cc(C(=O)O)nc5c(C)c6nc(C(=O)O)cc(O)c6cc45)nn3)cc1)c1nc(C)cn1[B-]2(F)F
EC50 [1]: 80.8 nM | IC50 [2]: 9.6 nM | Activity [3]: Active | Kd [4]: 7.4 nM | IC50 [5]: 1030 nM

O=c1oc2c([N+](=O)[O-])c(O)c(Br)cc2cc1-c1nnn[nH]1
Ki [6]: 51 nM | EC50 [7]: 6 nM

O=C(O)c1cc2cc(Br)c(O)c(Br)c2oc1=O
Ki [6]: 352 nM

CC1=CC(C)=[N+]2C1=C(c1ccc(OCCn3cc(CCOCCOc4cc(C(=O)O)nc5c(C)c6nc(C(=O)O)cc(O)c6cc45)nn3)cc1)c1nc(C)cn1[B-]2(F)F
EC50 [1]: 58.8 nM | IC50 [2]: 7.8 nM | Activity [3]: Active | Kd [4]: 17.9 nM | IC50 [5]: 769 nM

COC(=O)c1cnn(-c2ccc(F)cc2F)c1/C=N/NC(=S)NC(C)(C)C
Ki [6]: 236 nM

COc1ccc(C(=O)Nc2cc(Br)ccc2-c2nnn[nH]2)cc1
Ki [6]: 10 nM

Cc1c2[nH]c(C(=O)O)cc(=O)c2cc2c(=O)cc(C(=O)O)[nH]c12
Ki [6]: 6 nM

O=C(O)c1cc(C(=O)O)c2c(n1)C(=O)C(=O)c1cc(C(=O)O)[nH]c1-2 [PYRROLOQUINOLINE QUINONE]
Ki [6]: 332 nM

CC1=CC(C)=[N+]2C1=C(c1ccc(OCCn3cc(CCCCOc4cc(C(=O)O)nc5c(C)c6nc(C(=O)O)cc(O)c6cc45)nn3)cc1)c1nc(C)cn1[B-]2(F)F
EC50 [1]: 49.5 nM | IC50 [2]: 9.4 nM | Activity [3]: Active | Kd [4]: 3.9 nM | Activity [8]: Active | IC50 [5]: 542 nM

O=C(O)c1cc(=O)c2c(OCC(O)COc3cccc4oc(C(=O)O)cc(=O)c34)cccc2o1 [CROMOLYN]
Ki [6]: 2970 nM

CC1=CC(C)=[N+]2C1=C(c1ccc(OCCn3cc(CCCCCOc4cc(C(=O)O)nc5c(C)c6nc(C(=O)O)cc(O)c6cc45)nn3)cc1)c1nc(C)cn1[B-]2(F)F
EC50 [1]: 42.2 nM | IC50 [2]: 5.6 nM | Activity [3]: Active | Kd [4]: 8.3 nM | IC50 [5]: 398 nM
